Data set [1] concerns the target T1, Macrophage migration inhibitory factor (Homo sapiens) (UniProt P14174).
T1 sequence (whole entry): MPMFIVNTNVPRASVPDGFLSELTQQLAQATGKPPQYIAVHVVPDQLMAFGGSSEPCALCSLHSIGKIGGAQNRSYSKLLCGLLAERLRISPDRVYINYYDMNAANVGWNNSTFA
In words: Binding affinity to MIF in human HCT116 whole cell lysates by Western blotting analysis. The conditions noted are these: HCT-116. A digest of the protocol: (§1)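 Affinity capture with immunoaffinity-fluorescent (IAF)-tagged probe. Live-cell route: HCT116 cells incubated 4 h at 37 °C with 15 μg probe in 15 mL media, then lysed (D-PBS, 5 mM EDTA, 1% NP-40, protease inhibitors). Whole-lysate route: probe added after lysis. Lysate immunoprecipitated on anti-IAF mAb resin 4 h at 4 °C. Elution with 0.1 M glycine-HCl pH 2.5, then NuPAGE and blotting with anti-hMIF mAb.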

In data set [2] the test system is HCT-116. As to the kind of experiment: Cellular uptake in human HCT116 cells assessed as increase in blue fluorescence at 10 uM after 1 hr by inverted confocal microscopic analysis. The class given is ADME, cell-based. The note with it: hct-116, 1 h. A digest of the protocol: (§2)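 Live HCT116 cells in McCoy's 5A with 10% FCS, 37 °C, 5% CO2. Compound added as 10× stock in media, final DMSO under 0.5%. Time-lapse imaging over 24 h at 10–15 min intervals, then spinning-disk confocal at selected times (1, 6, 24 h) with IAF tag excitation 360 nm and emission 470 nm. Lysosomes counterstained with LysoTracker Red after fixation in formaldehyde/glutaraldehyde.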

For data set [3], the system named is HCT-116. In words: Cytotoxicity against human HCT116 cells assessed as compaction of chromatin at 10 uM after 24 hrs by inverted confocal microscopic analysis. The class given is cell-based. The conditions noted are these: hct-116, 24 h. A digest of the protocol: as §2
The target in data set [4] is T1, Macrophage migration inhibitory factor (Homo sapiens). In words: Inhibition of human recombinant MIF tautomerase activity expressed in Escherichia coli BL21(DE3) at 100 uM in presence of dopachrome. A digest of the protocol: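 Dopachrome made from 0.24 mM DOPA plus 0.48 mM NaIO4 in 25 mM potassium phosphate pH 7.2, 5 min at rt. Added 1:1 to wells holding 10 μM purified recombinant hMIF premixed with 100 μM compound. Kinetics followed immediately at 485 nm. Controls: buffer, compound alone, hMIF alone.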

A short description of data set [5]: Drug uptake in human HCT116 cell membrane at 10 uM after 1 hr by inverted confocal microscopic analysis. The data set is classed as ADME, cell-based. The conditions noted are these: hct-116, 1 h. In short, it runs like this: as §2
In data set [6] the test system is HCT-116. As to the kind of experiment: Cytotoxicity against human HCT116 cells assessed as membrane blebbing at 10 uM after 24 hrs by inverted confocal microscopic analysis. The conditions noted are these: hct-116, 24 h. The class given is cell-based. In short, it runs like this: as §2
Data set [7] deals with T1, Macrophage migration inhibitory factor (Homo sapiens). As to the kind of experiment: Binding affinity to human recombinant MIF expressed in Escherichia coli BL21(DE3) lysates by Western blotting analysis. A digest of the protocol: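 E. coli BL21(DE3) lysate expressing recombinant hMIF (pET-11b, 0.4 mM IPTG, 4 h), 1–2 mg net protein. Immunoprecipitated with 1 μg IAF-tagged probe on anti-IAF mAb resin, 4 h at 4 °C. Glycine-HCl pH 2.5 elution. Blot probed with mouse anti-hMIF monoclonal and AP-conjugated secondary, BCIP/NBT development.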

Data set [8] can be described thus: Drug uptake in human HCT116 cell cytoplasm at 10 uM after 1 hr by inverted confocal microscopic analysis. The data set is classed as ADME, cell-based. The note with it: hct-116, 1 h. A digest of the protocol: as §2
In data set [9] the target is T1, Macrophage migration inhibitory factor (Homo sapiens). In words: Binding affinity to MIF in human HCT116 live cell lysates by Western blotting analysis. The conditions noted are these: HCT-116. In short, it runs like this:
as §1
Background: A western blot detects proteins with antibodies after separation by electrophoresis.

The nature of data set [10]: Cellular uptake in human HCT116 cells assessed as lysosomal localization at 10 uM after 6 to 12 hrs by inverted confocal microscopic analysis. The class given is ADME, cell-based, Lysosome. The conditions noted are these: hct-116, 10 µM. In short, it runs like this:
as §2

Data set [11] deals with HCT-116. As to the kind of experiment: Cytotoxicity against human HCT116 cells by MTT assay. The data set is classed as functional, cell-based. In short, it runs like this:
(§3)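 HCT-116 cells grown in McCoy's 5A with 10% heat-inactivated FCS and penicillin/streptomycin at 37 °C, 5% CO2. Conventional MTT assay, run in triplicate at 5 or 6 concentrations spanning 0 to 0.035 mg/mL. Repeated until deviation fell within 5%.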
A general note: Tetrazolium assays rely on reduction of a dye to a coloured formazan, in cell work by metabolically active cells.

Data set [12] has as its system HCT-116. In words: Growth inhibition of human HCT116 cells. The data set is classed as functional. A digest of the protocol:
as §3

Data set [13] in a line: Cytotoxicity against human NCI60 cells by MTT assay. The class given is functional.
In data set [14] the target is T1, Macrophage migration inhibitory factor (Homo sapiens). In words: Inhibition of human recombinant Alexa 488-labeled MIF expressed in Escherichia coli BL21(DE3) assessed as inhibition of uptake into human HCT116 cells at 30 uM after 2 hrs by inverted confocal microscopic analysis. The conditions noted are these: HCT-116. In short, it runs like this: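 Recombinant hMIF labeled with Alexa Fluor 488 (~0.3 dye per protein) in NaHCO3 pH 8.3. HCT-116 cells given 1.5 μM Alexa-hMIF premixed with 30 μM compound for 2 h at 37 °C, then washed and fixed with formaldehyde/glutaraldehyde. Two-color confocal imaging: 375 nm excitation with 448 nm emission, and 488 nm excitation with 524 nm emission.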

The target is the same in data set [15]. As to the kind of experiment: Inhibition of human MIF-mediated AKT phosphorylation expressed in mouse NIH/3T3 cells after 30 mins by Western blotting analysis. The data set is classed as cell-based. The note with it: NIH3T3. In short, it runs like this:
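NIH/3T3 cells grown 24 h in DMEM with 10% FCS in 12-well plates, then serum-starved 24 h. Treated 30 min with hMIF (1 μg) plus DMSO or plus compound (0.1 μg) in 100 μL medium. Lysates blotted for p-Akt Ser473, total Akt and GAPDH. p-Akt/Akt ratio normalized to GAPDH, with untreated cells set to 1. Three independent experiments.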

The target in data set [16] is T2, Macrophage migration inhibitory factor (Homo sapiens, UniProt P14174).
T2 sequence (P14174 whole entry): T1 sequence (whole entry)
In words: Binding affinity to human recombinant MIF expressed in Escherichia coli BL21(DE3) by isothermal titration calorimetric assay. In short, it runs like this:
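Recombinant hMIF from E. coli BL-21(DE3) (pET-11b), purified by SP/Q flow-through, dialyzed in 50 mM potassium phosphate pH 7.4. ITC at 30 °C: 1.25 mM hMIF titrated from syringe into 1.5 mL of 0.5 mM ligand in the same buffer with 2% DMSO. Buffer-only titration used as control. Kd fitted with a sigmoid function over multiple analyses.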

Setting [17] is: read-out: LC50 (the source's name).

The structures appear in SMILES notation. Active and inactive are the calls of the source. No cut-off for these calls is given here.

The source of these data is ChEMBL document CHEMBL2375282, “Spirohexenolide A targets human macrophage migration inhibitory factor (hMIF)” (J Nat Prod, 2013).

One may read the IC50 as the concentration that inhibits the measured activity by half. As usually defined, the GI50 is the concentration that inhibits growth by half. A high value points to less potent growth inhibition. The term TGI denotes the concentration giving total growth inhibition. Lower therefore signals more potent growth arrest. A word on the Kd: it is a measure of binding affinity in units of concentration.

As for `CC1=C[C@]2(C)/C=C(C)/C=C/C[C@@H](OC(=O)CCC(=O)NCCCCCCNC(=O)Cc3cc(=O)oc4cc(N(C)C)ccc34)/C=C3C=C/C(=C4\C(=O)O[C@]2(C[C@@H]1C)C4=O)OC/3`, the outcome in data set [1], in data set [7] and in data set [9] was Active. Further, the Drug uptake entry (in the data set with HCT-116 [2]; in data set [5]; in data set [8]; in data set [10]) was “Active” throughout. Further, the Activity entry with HCT-116 [3] and in the data set with HCT-116 [6] was “Toxic” in each case. Also, the inhibition entry in data set [4] is “inactive”. For the same molecule, the IC50 in the data set with HCT-116 [11] is 6 µM.
`CC1=C[C@]2(C)/C=C(C)/C=C/C[C@@H](OC(=O)CCn3cc(CNC(=O)Cc4cc(=O)oc5cc(N(C)C)ccc45)nn3)/C=C3C=C/C(=C4\C(=O)O[C@]2(C[C@@H]1C)C4=O)OC/3` registered a concentration for half-maximal inhibition (IC50) in the data set with HCT-116 [11] of 21.2 µM.
Turning to `CC1=C[C@]2(C)/C=C(C)/C=C/C[C@@H](O)/C=C3C=C/C(=C4\C(=O)O[C@]2(C[C@@H]1C)C4=O)OC/3`, the GI50 in the data set on HCT-116 [12] was 0.79 µM; in data set [13] it was 2.16 µM. The TGI with HCT-116 [12] worked out at 5.01 µM; in [13], 8.81 µM. The values for the CC50 (in the data set with HCT-116 [12] (setting [17]); in [13] (setting [17])) were 100 µM and 33.2 µM, respectively. In addition, the inhibition entry in [4] is “inactive”. In addition, the inhibition result in data set [14] and in [15] was “Active” throughout. The Kd in data set [16] was 35.9 µM. Further, the IC50 with HCT-116 [11] worked out at 36 µM.
